Results reported in ChEMBL document CHEMBL5653625, “P21-Activated Kinase Inhibitors FRAX486 and IPA3: Inhibition of Prostate Stromal Cell Growth and Effects on Smooth Muscle Contraction in the Human Prostate” (PLoS One, 2016).
The source made the active and inactive calls. The rule behind the calls is not given here.

Experiments:
WPMY-1 [1] = assay: Inhibition of actin filament organization in human WPMY-1 cells at 1 uM incubated for 24 hrs by FITC-coupled phalloidin staining based laser scanning microscopy; format: functional, cell-based
Summary of the method: (§1)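 Serum-starved WPMY-1 cells grown on chamber slides with inhibitor (1–10 µM) or DMSO for 24 h, then stained for F-actin with FITC-labeled phalloidin and imaged by laser scanning confocal microscopy; filament bundles, protrusions and cell shape judged visually against solvent controls; representative images from 5 independent experiments.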

Homo sapiens [2] = organism: Homo sapiens; assay: Inhibition of endothelin-1 induced prostate cancer patient derived human Prostate gland strips contraction assessed as reduction in KCl-induced contraction at 10 uM by organ-bath analysis; format: functional, tissue-based
Summary of the method: (§2)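 Human prostate strips (6 x 3 x 3 mm) in aerated (95% O2/5% CO2) Krebs-Henseleit, 37°C, pH 7.4, resting tone 4.9 mN after 45 min equilibration; reference contraction to 80 mM KCl, washout, then inhibitor or DMSO added before cumulative noradrenaline, phenylephrine or endothelin concentration-response curves or EFS frequency-response curves; tension expressed as % of KCl contraction.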

WPMY-1 [3] = assay: Inhibition of actin filament organization in human WPMY-1 cells at 1 to 10 uM incubated for 24 hrs by FITC-coupled phalloidin staining based laser scanning microscopy; format: functional, cell-based; settings: dose 1-10 µM; summary of the method: as §1
Homo sapiens [4] = organism: Homo sapiens; assay: Inhibition of noradrenaline induced prostate cancer patient derived human Prostate gland strips contraction assessed as reduction in KCl-induced contraction at 30 uM by organ-bath analysis; format: functional, tissue-based; summary of the method: as §2
[5] = Cytotoxicity against human WPMY-1 cells assessed as cell survival rate at 5 to 10 uM incubated for 48 to 72 hrs by WST-8 assay; format: toxicity, cell-based; settings: dose lower 5 µM, time lower 48 hrs, dose upper 10 µM, time upper 72 hrs, read-out: Survival
Summary of the method: (§3)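 WPMY-1 human prostate stromal cells kept in RPMI 1640 with 10% FCS and 1% penicillin/streptomycin, 37°C, 5% CO2; switched to FCS-free medium before treatment. Seeded 20,000 cells/well, grown 24 h, then exposed to inhibitor or DMSO (1, 5, 10 µM) for 24, 48 or 72 h with separate controls per period. WST-8 (CCK-8) added, absorbance 450 nm after 2 h at 37°C; 5 independent experiments, means ±SEM.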

[6] = Cytotoxicity against human WPMY-1 cells assessed as reduction in cell viability at 1 to 10 uM incubated for 24 hrs by WST-8 assay; format: toxicity, cell-based; settings: wpmy-1, 24 h, dose 1-10 µM
Homo sapiens [7] = organism: Homo sapiens; assay: Inhibition of endothelin-1 induced prostate cancer patient derived human Prostate gland strips contraction assessed as reduction in KCl-induced contraction at 30 uM by organ-bath analysis; format: functional, tissue-based; summary of the method: as §2
WPMY-1 [8] = assay: Inhibition of actin filament organization in human WPMY-1 cells assessed as degeneration of protrusions at 1 uM incubated for 24 hrs by FITC-coupled phalloidin staining based laser scanning microscopy; format: functional, cell-based; summary of the method: as §1
[9] = Cytotoxicity against human WPMY-1 cells assessed as reduction in cell viability at 1 to 10 uM incubated for 24 to 72 hrs by WST-8 assay; format: toxicity, cell-based; settings: wpmy-1, 10 µM, TDE = time-dependent effect, dose lower 1 µM, time lower 24 hrs, dose upper 10 µM, time upper 72 hrs
Homo sapiens [10] = organism: Homo sapiens; assay: Inhibition of phenylephrine induced prostate cancer patient derived human Prostate gland strips contraction assessed as reduction in KCl-induced contraction at 30 uM by organ-bath analysis; format: functional, tissue-based; summary of the method: as §2
WPMY-1 [11] = assay: Inhibition of actin filament organization in human WPMY-1 cells assessed as reduction in degree of actin polymerization at 1 uM incubated for 24 hrs by FITC-coupled phalloidin staining based laser scanning microscopy; format: functional, cell-based; summary of the method: as §1
Homo sapiens [12] = organism: Homo sapiens; assay: Inhibition of electric field stimulation induced prostate cancer patient derived human Prostate gland strips contraction assessed as reduction in KCl-induced contraction at 30 uM at 2 to 32 Hz frequency by organ-bath analysis; format: functional, tissue-based; summary of the method: as §2
[13] = Effect on DISC1 knockdown-elicited synaptic changes in rat cortical neurons assessed as prevention of spine size reduction preincubated for 60 mins followed by APV WD solution addition and measured after 20 mins by immunofluorescence analysis; format: functional, cell-based; settings: cortical neurone
[14] = Inhibition of actin filament organization in human WPMY-1 cells assessed as rounded cell shape without protrusion at 5 to 10 uM incubated for 24 hrs by FITC-coupled phalloidin staining based laser scanning microscopy; format: functional; settings: dose 5-10 µM; summary of the method: as §1
[15] = molecular target: Serine/threonine-protein kinase PAK 2 (Homo sapiens, UniProt Q13177); assay: Inhibition of full length PAK2 (unknown origin) assessed s reduction in substrate phosphorylation using peptide as substrate by FRET based Z-LYTE kinase assay
Homo sapiens [16] = organism: Homo sapiens; assay: Inhibition of electric field stimulation induced prostate cancer patient derived human Prostate gland strips contraction assessed as reduction in KCl-induced contraction at 10 uM by organ-bath analysis; format: functional, tissue-based; summary of the method: as §2
Homo sapiens [17] = organism: Homo sapiens; assay: Inhibition of endothelin-2 induced prostate cancer patient derived human Prostate gland strips contraction assessed as reduction in KCl-induced contraction at 30 uM by organ-bath analysis; format: functional, tissue-based; summary of the method: as §2
[18] = Cytotoxicity against human WPMY-1 cells assessed as cell survival rate at 1 uM incubated for 24 hrs by WST-8 assay; format: toxicity, cell-based; settings: read-out: Survival; summary of the method: as §3
[19] = molecular target: Serine/threonine-protein kinase PAK 3 (Homo sapiens, UniProt O75914); assay: Inhibition of full length PAK3 (unknown origin) assessed s reduction in substrate phosphorylation using peptide as substrate by FRET based Z-LYTE kinase assay
[20] = Cytotoxicity against human WPMY-1 cells assessed as reduction in cell proliferation at 1 to 10 uM incubated for 24 hrs by EdU incorporation assay; format: toxicity, cell-based; set-up: scale not given: the % may be the effect or the level left; settings: wpmy-1, 24 h, dose 1-10 µM
[21] = Cytotoxicity against human WPMY-1 cells assessed as cell survival rate at 1 uM incubated for 24 to 72 hrs by WST-8 assay; format: toxicity, cell-based; settings: time 24-72 hrs, read-out: Survival; summary of the method: as §3
Homo sapiens [22] = organism: Homo sapiens; assay: Inhibition of noradrenaline induced prostate cancer patient derived human Prostate gland strips contraction assessed as reduction in KCl-induced contraction at 300 uM by organ-bath analysis; format: functional, tissue-based; summary of the method: as §2
Homo sapiens [23] = organism: Homo sapiens; assay: Inhibition of electric field stimulation induced prostate cancer patient derived human Prostate gland strips contraction assessed as reduction in KCl-induced contraction at 100 uM by organ-bath analysis; format: functional, tissue-based; summary of the method: as §2
Homo sapiens [24] = organism: Homo sapiens; assay: Inhibition of phenylephrine induced prostate cancer patient derived human Prostate gland strips contraction assessed as reduction in KCl-induced contraction at 300 uM by organ-bath analysis; format: functional, tissue-based; summary of the method: as §2
Homo sapiens [25] = organism: Homo sapiens; assay: Inhibition of electric field stimulation induced prostate cancer patient derived human Prostate gland strips contraction assessed as reduction in KCl-induced contraction at 300 uM at 32 Hz frequency by organ-bath analysis; format: functional, tissue-based; summary of the method: as §2
[26] = Cytotoxicity against human WPMY-1 cells assessed as cell survival rate at 10 uM incubated for 48 to 72 hrs by WST-8 assay; format: toxicity, cell-based; settings: time 48-72 hrs, read-out: Survival; summary of the method: as §3

Sequence of Serine/threonine-protein kinase PAK 2 (Q13177 whole entry): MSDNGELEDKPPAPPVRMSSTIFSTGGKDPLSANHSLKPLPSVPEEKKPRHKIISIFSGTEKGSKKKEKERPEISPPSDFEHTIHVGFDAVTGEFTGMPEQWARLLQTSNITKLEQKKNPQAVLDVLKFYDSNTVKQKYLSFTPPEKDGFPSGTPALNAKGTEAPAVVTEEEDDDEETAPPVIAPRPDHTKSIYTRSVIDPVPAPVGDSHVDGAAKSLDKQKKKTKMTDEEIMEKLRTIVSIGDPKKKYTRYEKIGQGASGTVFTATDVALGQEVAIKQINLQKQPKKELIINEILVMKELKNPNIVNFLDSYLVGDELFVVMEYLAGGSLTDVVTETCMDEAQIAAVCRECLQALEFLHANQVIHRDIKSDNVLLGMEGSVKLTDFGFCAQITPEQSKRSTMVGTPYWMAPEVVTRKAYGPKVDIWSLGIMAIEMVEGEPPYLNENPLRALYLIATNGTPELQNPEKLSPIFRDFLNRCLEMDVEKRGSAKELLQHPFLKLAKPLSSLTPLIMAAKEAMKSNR
Sequence of Serine/threonine-protein kinase PAK 3 (O75914 whole entry): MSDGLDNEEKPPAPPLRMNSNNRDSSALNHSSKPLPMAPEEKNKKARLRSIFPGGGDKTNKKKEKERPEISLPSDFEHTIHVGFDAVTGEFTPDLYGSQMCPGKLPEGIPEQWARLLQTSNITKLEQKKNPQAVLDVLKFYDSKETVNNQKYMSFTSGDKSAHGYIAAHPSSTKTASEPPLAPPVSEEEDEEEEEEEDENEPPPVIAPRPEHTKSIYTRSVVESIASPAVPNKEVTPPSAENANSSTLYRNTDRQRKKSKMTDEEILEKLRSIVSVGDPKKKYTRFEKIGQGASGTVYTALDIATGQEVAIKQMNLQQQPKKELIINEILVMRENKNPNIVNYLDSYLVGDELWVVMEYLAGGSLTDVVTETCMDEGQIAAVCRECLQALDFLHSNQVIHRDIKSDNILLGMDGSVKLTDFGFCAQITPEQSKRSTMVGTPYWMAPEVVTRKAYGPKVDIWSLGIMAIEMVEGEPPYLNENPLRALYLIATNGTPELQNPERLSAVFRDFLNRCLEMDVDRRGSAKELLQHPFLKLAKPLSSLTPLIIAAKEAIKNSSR

CCn1c(=O)c(-c2ccc(Cl)cc2Cl)cc2cnc(Nc3ccc(N4CCNCC4)c(F)c3)nc21
inhibition (WPMY-1 [1]): Active
inhibition (Homo sapiens [2]): inactive
inhibition (WPMY-1 [3]): Dose-Dependent Effect
inhibition (Homo sapiens [4]): inactive
viability at up to 10 µM [5]: 1%
Activity [6]: Dose-Dependent Effect
inhibition (Homo sapiens [7]): Active
inhibition (WPMY-1 [8]): Active
Activity [9]: Tde
inhibition (Homo sapiens [10]): inactive
inhibition (WPMY-1 [11]): Active
inhibition (Homo sapiens [12]): Active
EC50 [13]: 0.5 µM
inhibition (INH) [14]: 100%
IC50 [15]: 0.01 µM
inhibition (Homo sapiens [16]): inactive
inhibition (Homo sapiens [17]): Active
viability at 24 h, 1 µM [18]: 55%
IC50 [19]: 0.01 µM
Activity [20]: 45%

Oc1ccc2ccccc2c1SSc1c(O)ccc2ccccc12
viability at 1 µM [21]: 55%
inhibition (WPMY-1 [1]): Active
inhibition (Homo sapiens [22]): inactive
inhibition (WPMY-1 [3]): Dose-Dependent Effect
Activity [6]: Dose-Dependent Effect
inhibition (Homo sapiens [23]): inactive
inhibition (WPMY-1 [8]): Active
Activity [9]: Tde
inhibition (WPMY-1 [11]): Active
inhibition (INH) [14]: 100%
inhibition (Homo sapiens [24]): inactive
inhibition (Homo sapiens [25]): Active
Activity [20]: 41%
viability at 10 µM [26]: 1%
